{"source": "ChEMBL document CHEMBL4340532", "about": "“Design, synthesis, and biological evaluation of novel 2'-deoxy-2'-fluoro-2'-C-methyl 8-azanebularine derivatives as potent anti-HBV agents” (Bioorg Med Chem Lett, 2019)", "key": {"Hepatitis B virus [1]": {"tested_on": "Hepatitis B virus", "assay": "Antiviral activity against Hepatitis B virus infected in human HepG2.2.15 cells assessed as inhibition of HBsAg secretion at 20 uM supplemented with fresh medium containing compound every 3 days for 6 days and measured on day 9 by ELISA relative to control", "type": "functional", "method_in_brief": "(§1)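 HepG2.2.15 cells were exposed to compound for up to 9 days. The initial screen used 20 µM for 9 days, with lamivudine (20 µM) as positive control. Follow-up used 10, 20 or 40 µM sampled at days 3, 6 and 9. HBsAg and HBeAg were quantified in culture supernatant by ELISA and compared with a no-drug control. Results are mean ± SD of three experiments.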"}, "Hepatitis B virus [2]": {"tested_on": "Hepatitis B virus", "assay": "Antiviral activity against Hepatitis B virus infected in human HepG2.2.15 cells assessed as inhibition of HBeAg secretion at 20 uM supplemented with fresh medium containing compound every 3 days for 6 days and measured on day 9 by ELISA relative to control", "type": "functional", "method_in_brief": "as §1"}, "[3]": {"assay": "Cytotoxicity against human HepG2 cells supplemented with fresh medium containing compound every 3 days for 9 days measured post-last dose by MTT assay", "type": "cell-based", "method_in_brief": "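HepG2 cells were exposed to compound for 3 or 9 days and viability was read by MTT assay. CC50 is the concentration causing 50% cytotoxicity. Results are mean ± SD of three experiments.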"}}, "data": [{"smiles": "C[C@@]1(F)[C@H](O)[C@@H](CO)O[C@H]1n1nnc2c(Nc3ccccc3)ncnc21", "values": [{"measurement": "inhibition (INH)", "setting": "Hepatitis B virus [1]", "value": 14.8, "unit": "%"}, {"measurement": "inhibition (INH)", "setting": "Hepatitis B virus [2]", "value": 17.7, "unit": "%"}, {"measurement": "CC50 at 216 h", "setting": "[3]", "value": 501, "unit": "µM"}]}]}
